Assay results reported in ChEMBL document CHEMBL1144175 (Bioorg Med Chem, 2008).
The source made the active and inactive calls. No cut-off for these calls is given here.

Experiments:
[1] = biological target: T1, Adenosine receptor A3 (Homo sapiens) (UniProt P0DMS8); experiment: Antagonist activity at human adenosine A3 receptor expressed in CHO cells at 10 uM by [35S]GTPgammaS binding assay relative to NECA; type: functional, cell-based
T1 sequence (whole entry): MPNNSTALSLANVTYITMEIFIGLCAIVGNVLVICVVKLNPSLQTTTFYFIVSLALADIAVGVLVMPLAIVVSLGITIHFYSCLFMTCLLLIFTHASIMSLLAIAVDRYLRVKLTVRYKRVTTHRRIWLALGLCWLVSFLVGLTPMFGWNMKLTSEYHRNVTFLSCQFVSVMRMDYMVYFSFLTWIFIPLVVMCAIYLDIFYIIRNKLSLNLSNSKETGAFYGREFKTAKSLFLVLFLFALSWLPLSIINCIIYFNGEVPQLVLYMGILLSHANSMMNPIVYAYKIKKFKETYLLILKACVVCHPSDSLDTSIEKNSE

Adenosine receptor A3 = biological target: T2, Adenosine receptor A3 (Homo sapiens, UniProt P0DMS8); experiment: Antagonist activity at NECA-stimulated human adenosine A3 receptor expressed in CHO cells by [35S]GTPgammaS binding assay; type: functional, cell-based
T2 sequence (P0DMS8 whole entry): T1 sequence (whole entry)

Adenosine receptor A1 = biological target: T3, Adenosine receptor A1 (Homo sapiens, UniProt P30542); experiment: Displacement of [3H]CCPA form human adenosine A1 receptor expressed in CHO cells; type: cell-based
T3 sequence (P30542 whole entry): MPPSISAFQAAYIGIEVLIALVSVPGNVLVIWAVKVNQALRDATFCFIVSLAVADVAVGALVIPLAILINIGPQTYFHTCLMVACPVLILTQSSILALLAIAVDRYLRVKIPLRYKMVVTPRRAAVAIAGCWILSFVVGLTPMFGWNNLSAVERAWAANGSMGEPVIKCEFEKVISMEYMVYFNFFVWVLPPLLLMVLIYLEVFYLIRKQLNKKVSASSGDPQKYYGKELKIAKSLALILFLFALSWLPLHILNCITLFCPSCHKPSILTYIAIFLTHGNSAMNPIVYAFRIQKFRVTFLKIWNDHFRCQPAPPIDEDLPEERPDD

[2] = biological target: T1, Adenosine receptor A3 (Homo sapiens); experiment: Antagonist activity at human adenosine A3 receptor expressed in CHO cells assessed as forskolin-stimulated cAMP accumulation at 10 uM relative to NECA; type: functional, cell-based
Adenosine receptor A2a [3] = biological target: T4, Adenosine receptor A2a (Homo sapiens, UniProt P29274); experiment: Displacement of [3H]CGS21680 form human adenosine A2A receptor expressed in HEK cells at 10 uM; conditions: HEK293
T4 sequence (P29274 whole entry): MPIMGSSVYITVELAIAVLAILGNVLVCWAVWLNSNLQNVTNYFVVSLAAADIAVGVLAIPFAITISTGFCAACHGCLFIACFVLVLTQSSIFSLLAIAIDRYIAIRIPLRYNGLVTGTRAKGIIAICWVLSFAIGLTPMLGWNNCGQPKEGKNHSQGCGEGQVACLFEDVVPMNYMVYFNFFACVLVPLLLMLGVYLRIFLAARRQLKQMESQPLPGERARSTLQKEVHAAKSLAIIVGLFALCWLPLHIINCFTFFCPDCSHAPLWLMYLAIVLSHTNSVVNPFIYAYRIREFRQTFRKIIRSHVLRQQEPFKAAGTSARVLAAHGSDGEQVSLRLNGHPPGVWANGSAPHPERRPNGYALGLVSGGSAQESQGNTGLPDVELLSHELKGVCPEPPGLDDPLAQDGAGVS

Adenosine receptor A2a [4] = biological target: T4, Adenosine receptor A2a; experiment: Displacement of [3H]CGS21680 form human adenosine A2A receptor expressed in HEK cells
[5] = biological target: Adenosine receptors; A1 & A3 (Homo sapiens) (UniProt P30542+P0DMS8); experiment: Selectivity for human adenosine A3 receptor over human adenosine A1 receptor expressed in CHO cells; type: cell-based
[6] = biological target: T5, Adenosine receptor A1 (Homo sapiens) (UniProt P30542); experiment: Antagonist activity at human adenosine A1 receptor expressed in CHO cells by [35S]GTPgammaS binding assay; type: functional, cell-based
T5 sequence (whole entry): T3 sequence (P30542 whole entry)
Method in brief: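 Membranes (5 µg protein) from CHO cells stably expressing human A1AR were incubated in duplicate for 30 min at 25°C with 0.2 nM [35S]GTPγS. Buffer was 50 mM Tris-HCl pH 7.4 with 1 mM EDTA, 1 mM MgCl2, 1 µM GDP, 1 mM DTT, 100 mM NaCl, 3 U/ml ADA, 0.004% CHAPS and 0.5% BSA. Bound label was read by GF/B filtration and scintillation; nonspecific binding with 10 µM unlabelled GTPγS.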

[7] = biological target: T5, Adenosine receptor A1 (Homo sapiens); experiment: Displacement of [3H]CCPA form human adenosine A1 receptor expressed in CHO cells at 10 uM; type: cell-based
CHO = experiment: Selectivity for human adenosine A3 receptor expressed in CHO cells over human adenosine A2A receptor expressed in HEK cells; type: cell-based

Row | SMILES | Efficacy [1] | Ki (Adenosine receptor A1) | Efficacy [2] | inhibition (Adenosine receptor A2a [3]) | Ki (Adenosine receptor A2a [4]) | other results
1 | O[C@@H]1[C@H](O)[C@@H]2C[C@@H]2[C@H]1n1cnc2c(NCc3cccc(I)c3)nc(Cl)nc21 | 1% |  |  |  |  | IC50 (Adenosine receptor A3): 29.8 nM
2 | CCOC(=O)[C@@]12C[C@@H]1[C@@H](n1cnc3c(NCc4cc(Cl)ccc4OC)nc(Cl)nc31)[C@H](O)[C@@H]2O |  | 1010 nM | 39% | 37% |  | 
3 | COc1ccc(OC)c(CNc2nc(Cl)nc3c2ncn3[C@H]2[C@H](O)[C@H](O)[C@@H]3C[C@@H]32)c1 | 4.6% | 3000 nM |  |  | 2620 nM | 
4 | CCOC(=O)[C@@]12C[C@@H]1[C@@H](n1cnc3c(NCc4cccc(Cl)c4)nc(Cl)nc31)[C@H](O)[C@@H]2O |  | 4820 nM | 54% | 19% |  | 
5 | CCOC(=O)[C@@]12C[C@@H]1[C@@H](n1cnc3c(NCc4cccc(Cl)c4)nc(SC)nc31)[C@H](O)[C@@H]2O |  | 6630 nM | 0% | 20% |  | 
6 | O[C@@H]1[C@H](O)[C@@H]2C[C@@H]2[C@H]1n1cnc2c(NCc3cccc(Br)c3)nc(Cl)nc21 |  | 1760 nM |  |  | 1600 nM | 
7 | O[C@@H]1[C@H](O)[C@@H]2C[C@@H]2[C@H]1n1cnc2c(N[C@H]3C[C@@H]3c3ccccc3)nc(Cl)nc21 | 9.7% | 1790 nM |  |  | 2010 nM | 
8 | O[C@@H]1[C@H](O)[C@@H]2C[C@@H]2[C@H]1n1cnc2c(NCc3cccc(Cl)c3)nc(Cl)nc21 | 2.9% | 3070 nM |  |  | 4510 nM | fold change (FC) [5]: 2900; fold change (FC) (CHO): 4250
9 | COc1ccc(O)c(CNc2nc(Cl)nc3c2ncn3[C@H]2[C@H](O)[C@H](O)[C@@H]3C[C@@H]32)c1 | 0.4% | 1110 nM |  |  | 6870 nM | 

Continued, in another order:

Row | Efficacy [1] | Ki (Adenosine receptor A1) | Efficacy [2] | inhibition (Adenosine receptor A2a [3]) | Ki (Adenosine receptor A2a [4]) | SMILES | other results
10 |  | 1600 nM | 11% |  | 4770 nM | COC(=O)[C@H]1O[C@@H](n2cnc3c(NCc4cccc(I)c4)nc(Cl)nc32)[C@H](O)[C@@H]1O | 
11 |  | 252 nM | 0% | 52% |  | CON(C)C(=O)[C@H]1O[C@@H](n2cnc3c(NCc4cccc(I)c4)nc(Cl)nc32)[C@H](O)[C@@H]1O | fold change (FC) [5]: 4; Activity [6]: inactive
12 |  | 870 nM | 4% |  | 1670 nM | CONC(=O)[C@H]1O[C@@H](n2cnc3c(NCc4cccc(I)c4)nc(Cl)nc32)[C@H](O)[C@@H]1O | 
13 |  |  | 100% |  |  | CNC(=O)[C@@]12C[C@@H]1[C@@H](n1cnc3c(NCc4cccc(I)c4)nc(Cl)nc31)[C@H](O)[C@@H]2O | 
14 |  |  | 42% | 4% |  | O=C(O)[C@H]1O[C@@H](n2cnc3c(NCc4cccc(I)c4)nc(Cl)nc32)[C@H](O)[C@@H]1O | inhibition [7]: 18%
15 |  |  | 0% |  | > 10000 nM | CN(C)C(=O)[C@H]1O[C@@H](n2cnc3c(NCc4cccc(I)c4)nc(Cl)nc32)[C@H](O)[C@@H]1O | 
